Measurements as given in ChEMBL document CHEMBL4354804, “Discovery of a New Isoxazole-3-hydroxamate-Based Histone Deacetylase 6 Inhibitor SS-208 with Antitumor Activity in Syngeneic Melanoma Mouse Models” (J Med Chem, 2019).
The source made the active and inactive calls. No cut-off for these calls is given here.

Tests used:
[1] = tested on: T-24; test: Induction of cell death in human T24 cells at 0.1 to 25 uM; format: cell-based; details: t-24, 25 µM
[2] = target: T1, Protein deacetylase HDAC6 (Mus musculus) (UniProt Q9Z2V5); test: Inhibition of HDAC6 in mouse SM1 cells assessed as reduction in IL-6 stimulated PDL1 overexpression at 5 uM pretreated for 1 hr followed by IL-6 stimulation for overnight by western blot analysis; format: cell-based
T1 sequence (whole entry): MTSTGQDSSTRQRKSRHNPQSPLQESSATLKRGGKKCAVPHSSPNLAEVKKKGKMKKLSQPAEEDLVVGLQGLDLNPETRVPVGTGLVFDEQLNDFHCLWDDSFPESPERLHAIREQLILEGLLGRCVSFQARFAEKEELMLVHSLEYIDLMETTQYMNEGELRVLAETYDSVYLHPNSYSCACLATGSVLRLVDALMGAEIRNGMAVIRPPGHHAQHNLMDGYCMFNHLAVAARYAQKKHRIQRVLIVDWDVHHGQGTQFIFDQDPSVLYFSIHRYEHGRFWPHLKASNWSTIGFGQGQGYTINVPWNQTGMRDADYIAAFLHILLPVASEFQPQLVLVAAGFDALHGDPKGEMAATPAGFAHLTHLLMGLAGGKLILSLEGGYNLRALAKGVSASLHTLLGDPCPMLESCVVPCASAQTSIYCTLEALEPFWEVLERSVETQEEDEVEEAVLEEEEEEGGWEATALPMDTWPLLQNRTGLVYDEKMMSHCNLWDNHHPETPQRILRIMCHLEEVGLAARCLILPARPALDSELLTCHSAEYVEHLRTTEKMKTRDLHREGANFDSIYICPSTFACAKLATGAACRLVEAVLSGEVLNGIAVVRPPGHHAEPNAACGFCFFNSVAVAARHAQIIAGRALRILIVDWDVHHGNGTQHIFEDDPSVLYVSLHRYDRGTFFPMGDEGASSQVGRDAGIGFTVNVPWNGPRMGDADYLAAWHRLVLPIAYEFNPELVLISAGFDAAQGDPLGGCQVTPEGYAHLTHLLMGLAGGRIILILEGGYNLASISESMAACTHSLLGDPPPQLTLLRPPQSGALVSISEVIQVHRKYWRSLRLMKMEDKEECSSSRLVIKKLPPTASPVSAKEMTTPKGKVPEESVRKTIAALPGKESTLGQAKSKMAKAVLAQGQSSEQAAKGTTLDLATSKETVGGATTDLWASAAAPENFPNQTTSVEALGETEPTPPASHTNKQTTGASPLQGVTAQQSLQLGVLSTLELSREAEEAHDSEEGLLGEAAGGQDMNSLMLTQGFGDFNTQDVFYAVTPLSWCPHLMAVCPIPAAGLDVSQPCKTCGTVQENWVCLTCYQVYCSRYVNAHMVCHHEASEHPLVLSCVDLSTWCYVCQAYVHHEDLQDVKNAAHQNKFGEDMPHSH
Procedure, shortened: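 SM1 cells pretreated with 5 µM compound, then IL-6 overnight. Lysed in RIPA buffer with protease and phosphatase inhibitors, sonicated, protein quantified by BCA. Immunoblot for PD-L1 and STAT3 Y705 phosphorylation.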

[3] = Mutagenicity in Salmonella typhimurium TA98 assessed as induction of >= 2 fold increase in revertant colonies at 1.5 to 1000 ug/well in presence of S9 fraction by Ames test; format: toxicity, subcellular; details: salmonella enterica subsp. enterica serovar typhimurium
Procedure, shortened: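 Ames test with S. typhimurium TA98 and TA1537, with and without S9 mix. A positive call required a ≥ 2-fold (TA98) or ≥ 3-fold (TA1537) rise in mean revertant colonies over the concurrent negative/solvent control.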

[4] = target: Voltage-gated inwardly rectifying potassium channel KCNH2 (Homo sapiens, UniProt Q12809); test: Inhibition of human ERG expressed in HEK293 cells by manual-patch clamp assay; format: cell-based
Voltage-gated inwardly rectifying potassium channel KCNH2, sequence (Q12809 whole entry): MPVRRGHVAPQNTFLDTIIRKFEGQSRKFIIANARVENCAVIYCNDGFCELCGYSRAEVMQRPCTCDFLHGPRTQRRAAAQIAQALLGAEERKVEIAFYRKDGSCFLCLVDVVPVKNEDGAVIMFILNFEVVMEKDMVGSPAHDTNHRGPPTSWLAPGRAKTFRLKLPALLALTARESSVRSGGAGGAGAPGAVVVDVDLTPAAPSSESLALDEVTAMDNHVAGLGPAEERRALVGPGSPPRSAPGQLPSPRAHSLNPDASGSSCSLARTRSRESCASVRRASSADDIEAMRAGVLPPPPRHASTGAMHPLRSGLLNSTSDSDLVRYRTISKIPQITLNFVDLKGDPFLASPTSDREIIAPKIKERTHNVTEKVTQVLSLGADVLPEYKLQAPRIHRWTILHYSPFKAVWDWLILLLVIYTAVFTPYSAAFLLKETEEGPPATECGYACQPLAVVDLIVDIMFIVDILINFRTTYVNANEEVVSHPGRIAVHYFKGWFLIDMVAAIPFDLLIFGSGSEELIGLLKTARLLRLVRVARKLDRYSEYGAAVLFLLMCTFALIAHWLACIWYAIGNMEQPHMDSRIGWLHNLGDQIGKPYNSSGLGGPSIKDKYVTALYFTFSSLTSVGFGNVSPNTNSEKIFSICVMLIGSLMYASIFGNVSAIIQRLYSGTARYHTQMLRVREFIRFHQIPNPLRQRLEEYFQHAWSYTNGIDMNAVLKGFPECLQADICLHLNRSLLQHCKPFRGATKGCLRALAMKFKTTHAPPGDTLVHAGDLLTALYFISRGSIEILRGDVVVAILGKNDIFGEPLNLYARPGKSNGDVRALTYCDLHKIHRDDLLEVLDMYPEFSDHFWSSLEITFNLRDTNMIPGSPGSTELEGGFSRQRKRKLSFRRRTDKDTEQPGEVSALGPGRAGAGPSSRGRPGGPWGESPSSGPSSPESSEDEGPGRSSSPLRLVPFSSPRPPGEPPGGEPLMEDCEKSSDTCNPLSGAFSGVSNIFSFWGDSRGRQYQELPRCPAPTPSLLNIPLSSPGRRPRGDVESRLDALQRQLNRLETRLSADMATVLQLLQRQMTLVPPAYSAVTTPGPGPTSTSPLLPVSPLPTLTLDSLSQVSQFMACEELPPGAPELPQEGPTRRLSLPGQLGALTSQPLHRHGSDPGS

[5] = Half life in human liver microsomes in presence of NADPH; format: ADME, Microsome
Procedure, shortened: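 Liver microsomal stability in mouse and human microsomes with NADPH; half-life in minutes.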

[6] = Half life in mouse hepatocytes; format: ADME, cell-based, Hepatocyte
Procedure, shortened: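 Half-life in minutes measured in mouse and human hepatocytes.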

[7] = target: T1, Protein deacetylase HDAC6 (Mus musculus); test: Inhibition of HDAC6 in mouse SM1 cells assessed as increase in acetylated alpha-tubulin level at 5 to 10 uM after 24 hrs by Western blot analysis; format: cell-based
[8] = target: T1, Protein deacetylase HDAC6 (Mus musculus); test: Inhibition of HDAC6 in mouse SM1 cells assessed as reduction in IL-6 stimulated CD274 gene expression at 5 uM pretreated for 1 hr followed by IL-6 stimulation for overnight by qRT-PCR analysis; format: cell-based
Procedure, shortened: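 SM1 cells serum-starved overnight, pretreated 1 h with 5 µM compound, then given recombinant murine IL-6 at 30 ng/mL overnight. Total RNA extracted with Trizol; PD-L1 mRNA measured by qRT-PCR, normalized to GAPDH by the Pfaffl method, in arbitrary units.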

[9] = tested on: Mus musculus; test: Antitumor immunity against mouse SM1 cells implanted in flank of immunocompetent C57BL/6 mouse assessed as infiltration of intratumoral CD4+ cells at 25 mg/kg, ip administered 1 week post-implantation by flow cytometry; format: functional, organism-based
[10] = tested on: PC-3; test: Induction of cell death in human PC3 cells at 0.1 to 25 uM; format: cell-based; details: pc-3, 25 µM
[11] = tested on: 5637; test: Induction of cell death in human 5637 cells at 0.1 to 25 uM; format: cell-based; details: human, 5637, 25 µM

## O=C(NCCc1cc(C(=O)NO)no1)c1ccc(Cl)c(Cl)c1
[1]
  Activity: Non-Toxic
[2]
  inhibition: Active
[3]
  Activity: Non-Toxic
[4]
  IC50: > 30 µM
[5]
  half-life: 2.25 h
[6]
  half-life: 0.367 h
[7]
  inhibition: Active
[8]
  inhibition: Active
[9]
  Activity: inactive
[10]
  Activity: Non-Toxic
[11]
  Activity: Non-Toxic
